Here are results for eight substances from paper PMC8500941 (Molecular cell, 2021).

“Also recorded” adds a separate entry of the source.

One data set deals with W102 of DnaK. The data set can be described thus: Tryptophan fluorescence assay. The format is biochemical, Escherichia coli. The note with it: for W102 fluorescence of D148 mutants (in words): ATP and ADP, compared with wild-type levels; for wavelength of maximal W102 fluorescence: 1 μM DnaK, buffer A pH 7.5, ~25°C, excitation 290 nm. Put shortly:
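Protein: full-length DnaK with C-terminal His6, expressed in BB205 and purified by HisTrap then HiTrap Q. Protein (1 μM final) preincubated 2 min with 2 mM ATP or ADP in buffer A (25 mM Hepes-KOH pH 7.5, 100 mM KCl, 10 mM Mg(OAc)2). Emission 300–400 nm recorded at ~25°C. Spectra normalised to ADP peak = 1.0. ATP-versus-ADP peak-wavelength shift compared.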

Data set [1] relates to dnaK deletion strain BB205 E. coli cells. The data set can be described thus: Cell viability tests. The format is cell-based, Escherichia coli. The note with it: growth on LB agar at elevated temperature (37°C to 40°C), 20 μM IPTG. Put shortly:
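DnaK-dependence test: pBB46 plasmids (ampR) carrying mutant dnaK transformed into BB205 (camR kanR). Fresh overnight culture from each fresh transformation, serially diluted, spotted on LB with 50 μg/ml ampicillin, 25 μg/ml kanamycin, 25 μg/ml chloramphenicol, 20 μM IPTG. Grown overnight at 37°C to 40°C, with control plates at 30°C. Viability scored from growth.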

In data set [2] the test system is DnaK. The note with it: from biochemical assays of this paper.
For data set [3], the system named is DnaK. The note with it: for ATP hydrolysis (in words): intrinsic / low peptide concentration, compared with WT; for kcat (ATP hydrolysis): single-turnover, constitutively stimulated state (k′ = kcat); for rate of ATP hydrolysis, basal: buffer A pH 7.5, single-turnover.
Data set [4] relates to yeast Ssa1 and E. coli DnaK. To be noted: heat shock; ref Liu & Hendrickson, 2007; cited from earlier work.
For data set [5], the system named is DnaK. To be noted: from d with KD^0S 1.73 μM; 20°C.

As to D148I, the “W102 fluorescence of D148 mutants (in words)” value in the data set on W102 of DnaK was “quenched and blue-shifted to beyond wild-type levels”. Further, the “chaperone activity / cell viability (in words)” value in data set [1] is “destroy chaperone activity”. In addition, the “allosteric state phenotype (in words)” value in the data set on DnaK [2] is given as “exclusive stabilization of the restraining R-state alternative”.
For the substance D148V, the “W102 fluorescence of D148 mutants (in words)” value in the data set with W102 of DnaK was “quenched and blue-shifted to beyond wild-type levels”.
On to I160D, for which the “ATP hydrolysis (in words)” value in the data set with DnaK [3] is “constitutively high ATPase activities”. Besides, in data set [4], the “phenotype of mutants (in words)” value is recorded as “profoundly defective”.
For the substance I483D, the “chaperone activity / cell viability (in words)” value in data set [1] was “negligible chaperone activity; also recorded: destroy chaperone activity”. Besides, the “kcat (ATP hydrolysis)” value with DnaK [3] (20°C) was found to be 0.00452 ± 0.000183 s⁻¹. In addition, the “ATP hydrolysis (in words)” value in the data set on DnaK [3] was “constitutively high ATPase activities”. Further, the “KeqS = [R] / [S]” value with DnaK [5] is reported as 0. The “phenotype of mutants (in words)” value in data set [4] is recorded as “profoundly defective”.
Turning to N170D, the “rate of ATP hydrolysis, basal” value with DnaK [3] (basal, 20°C) was 0.37 min⁻¹. For the same substance, the “enhancement of basal ATP hydrolysis over WT” value in the data set on DnaK [3] (basal, 20°C, versus WT) worked out at 31 fold. The “phenotype of mutants (in words)” value in data set [4] is reported as “profoundly defective”.
As for V389D, the “phenotype of mutants (in words)” value in data set [4] is “profoundly defective”.
For the substance “WT DnaK: full-length wild-type E. coli Hsp70 DnaK”, the “wavelength of maximal W102 fluorescence” value in the data set with W102 of DnaK (2 mM ADP) is reported as 342 nm; with W102 of DnaK (2 mM ATP), 335 nm. Further, the “W102 fluorescence change (in words)” value in the data set with W102 of DnaK (ATP as compared with ADP) was “quenched and blue shifted”. In addition, the “rate of ATP hydrolysis, basal” value in the data set with DnaK [3] (basal, 20°C) amounted to 0.012 min⁻¹.
As to “WT∷NR: DnaK (residues 1–609) fused through a flexible linker to the NRLLLTG heptapeptide”, the “kcat (ATP hydrolysis)” value in the data set on DnaK [3] (20°C) turned out to be 0.00455 ± 0.00013 s⁻¹. Besides, the “KeqS = [R] / [S]” value in the data set on DnaK [5] stood at 0.
